# Source: ChEMBL document CHEMBL4373711, “Development of 3,5-Dinitrophenyl-Containing 1,2,4-Triazoles and Their Trifluoromethyl Analogues as Highly Efficient Antitubercular Agents Inhibiting Decaprenylphosphoryl-β-d-ribofuranose 2'-Oxidase” (J Med Chem, 2019)
# Calls of active or inactive are those of the source. No cut-off for these calls is given here.
# Assays:
# Mycobacterium avium [1] = assay: Antimycobacterial activity against Mycobacterium avium CNCTC My 330/88 after 14 days; type: functional; details: CNCTC My 330/88, 336 h
# Procedure, shortened: (§1)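 M. avium was tested by microdilution in Šula's semisynthetic medium, with compounds dissolved in DMSO and serially diluted from 1000 down to 1. Inoculum was a 1.0 McFarland suspension diluted 10-5. Plates were incubated at 37 °C and read at 14 and 21 days. […] Isoniazid and rifampicin served as standards.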
# [2] = tested on: Staphylococcus epidermidis; assay: Antibacterial activity against Staphylococcus epidermidis at highest concentration measured after 24 to 48 hrs by alamar blue dye based broth microdilution assay; type: functional, organism-based
# Staphylococcus aureus [3] = assay: Antibacterial activity against Staphylococcus aureus subsp. aureus ATCC 29213 CCM 4223 at highest concentration measured after 24 to 48 hrs by alamar blue dye based broth microdilution assay; type: functional, organism-based
# Mycobacterium kansasii [4] = assay: Antimycobacterial activity against Mycobacterium kansasii 6509/96 after 7 days; type: functional; details: 6509/96, 168 h
# Procedure, shortened: (§2)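 Microdilution in Šula's semisynthetic medium; compounds in DMSO at 32–0.03 µM. Inoculum from 1.0 McFarland suspension diluted 10-4. […] Isoniazid and rifampicin as reference drugs.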
# [5] = tested on: Mycobacterium tuberculosis; assay: Antimycobacterial activity against Mycobacterium tuberculosis H37Rv CNCTC My 331/88 after 21 days; type: functional; details: H37Rv CNCTC My 331/88, 504 h
# Procedure, shortened: (§3)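 M. tuberculosis strains (H37Rv and clinical MDR/XDR isolates) tested by microdilution in Šula's semisynthetic medium. Compounds were dissolved in DMSO and tested at 32 to 0.03 µM in twofold steps. Inoculum was a 1.0 McFarland suspension diluted 10-3. Plates were incubated at 37 °C and read at 14 and 21 days.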
# Mycobacterium kansasii [6] = assay: Antimycobacterial activity against Mycobacterium kansasii CNCTC My 235/80 after 14 days; type: functional; details: CNCTC My 235/80, 336 h; procedure, shortened: as §2
# Mycobacterium kansasii [7] = assay: Antimycobacterial activity against Mycobacterium kansasii 6509/96 after 14 days; type: functional; details: 6509/96, 336 h; procedure, shortened: as §2
# Candida parapsilosis = assay: Antifungal activity against Candida parapsilosis ATCC 22019 CCM 8260 at highest concentration measured after 24 to 48 hrs by alamar blue dye based broth microdilution assay; type: functional, organism-based
# Klebsiella pneumoniae = assay: Antibacterial activity against Klebsiella pneumoniae at highest concentration measured after 24 to 48 hrs by alamar blue dye based broth microdilution assay; type: functional, organism-based
# Pichia kudriavzevii = assay: Antifungal activity against Candida krusei ATCC 6258 CCM8271 at highest concentration measured after 24 to 48 hrs by alamar blue dye based broth microdilution assay; type: functional, organism-based
# Mycobacterium kansasii [8] = assay: Antimycobacterial activity against Mycobacterium kansasii CNCTC My 235/80 after 7 days; type: functional; details: CNCTC My 235/80, 168 h; procedure, shortened: as §2
# [9] = Cytotoxicity against human A431 cells assessed as cell viability at 30 uM after 48 hrs by CellTiter 96 aqueous one solution assay relative to control; type: cell-based, A-431; details: read-out: Activity
# Procedure, shortened: (§4)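 HepG2 (DMEM, 10% FBS, 1 mM pyruvate) or A431 (DMEM, 10% FBS) seeded 10,000 cells/well, 24 h at 37 °C, 5% CO2, then 30 µM compound for 48 h. MTS reagent 60 min, absorbance 490 nm, background subtracted; 0.1% DMSO vehicle = 100%, 10% SDS = 0% viability.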
# Pseudomonas aeruginosa = assay: Antibacterial activity against Pseudomonas aeruginosa ATCC 27853 CCM 3955 at highest concentration measured after 24 to 48 hrs by alamar blue dye based broth microdilution assay; type: functional, organism-based
# [10] = tested on: Mycobacterium tuberculosis; assay: Antimycobacterial activity against Mycobacterium tuberculosis H37Rv CNCTC My 331/88 after 14 days; type: functional; details: H37Rv CNCTC My 331/88, 336 h; procedure, shortened: as §3
# Aspergillus fumigatus = assay: Antifungal activity against Aspergillus fumigatus ATCC 204305 at highest concentration measured after 24 to 48 hrs by alamar blue dye based broth microdilution assay; type: functional, organism-based
# [11] = Cytotoxicity against human HepG2 cells assessed as cell viability at 30 uM after 48 hrs by CellTiter 96 aqueous one solution assay relative to control; type: cell-based; details: read-out: Activity; procedure, shortened: as §4
# [12] = tested on: Trichophyton interdigitale; assay: Antifungal activity against Trichophyton interdigitale ATCC 9533 CCM 8377 at highest concentration measured after 72 to 120 hrs by alamar blue dye based broth microdilution assay; type: functional
# HepG2 = assay: Cytotoxicity against human HepG2 cells assessed as reduction in cell viability after 48 hrs by CellTiter 96 aqueous one solution assay; type: cell-based; details: HepG2, 48 h
# Enterococcus faecalis = assay: Antibacterial activity against Enterococcus faecalis ATCC 29212 CCM 4224 at highest concentration measured after 24 to 48 hrs by alamar blue dye based broth microdilution assay; type: functional, organism-based
# A-431 = assay: Cytotoxicity against human A431 cells assessed as reduction in cell viability after 48 hrs by CellTiter 96 aqueous one solution assay; type: cell-based; details: A-431, 48 h
# Mycobacterium avium [13] = assay: Antimycobacterial activity against Mycobacterium avium CNCTC My 330/88 after 21 days; type: functional; details: CNCTC My 330/88, 504 h; procedure, shortened: as §1
# Escherichia coli = assay: Antibacterial activity against Escherichia coli ATCC 25922 CCM 3954 at highest concentration measured after 24 to 48 hrs by alamar blue dye based broth microdilution assay; type: functional, organism-based
# Staphylococcus aureus [14] = assay: Antibacterial activity against methicillin-resistant Staphylococcus aureus subsp. aureus ATCC 43300 CCM 4750 at highest concentration measured after 24 to 48 hrs by alamar blue dye based broth microdilution assay; type: functional, organism-based
# Candida tropicalis = assay: Antifungal activity against Candida tropicalis ATCC 750 CCM 8264 at highest concentration measured after 24 to 48 hrs by alamar blue dye based broth microdilution assay; type: functional, organism-based
# Mycobacterium kansasii [15] = assay: Antimycobacterial activity against Mycobacterium kansasii CNCTC My 235/80 after 21 days; type: functional; details: CNCTC My 235/80, 504 h; procedure, shortened: as §2
# Serratia marcescens = assay: Antibacterial activity against Serratia marcescens at highest concentration measured after 24 to 48 hrs by alamar blue dye based broth microdilution assay; type: functional, organism-based
# Mycobacterium kansasii [16] = assay: Antimycobacterial activity against Mycobacterium kansasii 6509/96 after 21 days; type: functional; details: 6509/96, 504 h; procedure, shortened: as §2
# Aspergillus flavus = assay: Antifungal activity against Aspergillus flavus CCM 8363 at highest concentration measured after 24 to 48 hrs by alamar blue dye based broth microdilution assay; type: functional, organism-based
# Lichtheimia corymbifera = assay: Antifungal activity against Lichtheimia corymbifera CCM 8077 at highest concentration measured after 24 to 48 hrs by alamar blue dye based broth microdilution assay; type: functional, organism-based
# Candida albicans = assay: Antifungal activity against Candida albicans ATCC 24433 CCM 8320 at highest concentration measured after 24 to 48 hrs by alamar blue dye based broth microdilution assay; type: functional, organism-based
SMILES,MIC99 (Mycobacterium avium [1]),Activity [2],Activity (Staphylococcus aureus [3]),MIC99 (Mycobacterium kansasii [4]),MIC99 [5],MIC99 (Mycobacterium kansasii [6]),MIC99 (Mycobacterium kansasii [7]),Activity (Candida parapsilosis),Activity (Klebsiella pneumoniae),Activity (Pichia kudriavzevii),MIC99 (Mycobacterium kansasii [8]),Activity (Pseudomonas aeruginosa),MIC99 [10],Activity (Aspergillus fumigatus),Activity [12],Activity (Enterococcus faecalis),MIC99 (Mycobacterium avium [13]),Activity (Escherichia coli),Activity (Staphylococcus aureus [14]),Activity (Candida tropicalis),further results
O=[N+]([O-])c1cc(-c2nnc(SCc3ccc(Cl)cc3)n2Cc2ccccc2)cc(C(F)(F)F)c1,250 µM,inactive,inactive,0.5 µM,0.5 µM,0.5 µM,0.5 µM,inactive,inactive,inactive,0.5 µM,inactive,0.5 µM,inactive,inactive,inactive,250 µM,inactive,inactive,inactive,"viability at 48 h, 30 µM [9]: 121%; viability at 48 h, 30 µM [11]: 68%; IC50 (HepG2): > 30 µM; IC50 (A-431): > 30 µM; MIC99 (Mycobacterium kansasii [15]): 0.5 µM; Activity (Serratia marcescens): inactive; MIC99 (Mycobacterium kansasii [16]): 0.5 µM; Activity (Aspergillus flavus): inactive; Activity (Lichtheimia corymbifera): inactive; Activity (Candida albicans): inactive"
CCCCCCn1c(SCc2ccccc2)nnc1-c1cc([N+](=O)[O-])cc([N+](=O)[O-])c1,250 µM,inactive,inactive,1 µM,1 µM,1 µM,1 µM,inactive,inactive,inactive,1 µM,inactive,1 µM,inactive,inactive,inactive,250 µM,inactive,inactive,inactive,"viability at 48 h, 30 µM [9]: 98%; viability at 48 h, 30 µM [11]: 102%; IC50 (HepG2): > 30 µM; IC50 (A-431): > 30 µM; MIC99 (Mycobacterium kansasii [15]): 1 µM; Activity (Serratia marcescens): inactive; MIC99 (Mycobacterium kansasii [16]): 1 µM; Activity (Aspergillus flavus): inactive; Activity (Lichtheimia corymbifera): inactive; Activity (Candida albicans): inactive"
O=[N+]([O-])c1cc(CSc2nnc(-c3ccccc3)n2Cc2ccc(Cl)cc2Cl)cc([N+](=O)[O-])c1,250 µM,inactive,inactive,> 32 µM,> 32 µM,> 32 µM,> 32 µM,inactive,inactive,inactive,> 32 µM,inactive,> 32 µM,inactive,inactive,inactive,250 µM,inactive,inactive,inactive,MIC99 (Mycobacterium kansasii [15]): > 32 µM; Activity (Serratia marcescens): inactive; MIC99 (Mycobacterium kansasii [16]): > 32 µM; Activity (Aspergillus flavus): inactive; Activity (Lichtheimia corymbifera): inactive; Activity (Candida albicans): inactive
O=[N+]([O-])c1cc(Cn2c(SCc3ccc(Cl)c(Cl)c3)nnc2-c2ccccc2)cc([N+](=O)[O-])c1,250 µM,inactive,inactive,8 µM,16 µM,8 µM,16 µM,inactive,inactive,inactive,4 µM,inactive,8 µM,inactive,inactive,inactive,250 µM,inactive,inactive,inactive,MIC99 (Mycobacterium kansasii [15]): 16 µM; Activity (Serratia marcescens): inactive; MIC99 (Mycobacterium kansasii [16]): 16 µM; Activity (Aspergillus flavus): inactive; Activity (Lichtheimia corymbifera): inactive; Activity (Candida albicans): inactive
O=[N+]([O-])c1cc(CSc2nnc(C3CCCCC3)n2Cc2ccccc2)cc([N+](=O)[O-])c1,250 µM,inactive,inactive,4 µM,4 µM,4 µM,4 µM,inactive,inactive,inactive,4 µM,inactive,2 µM,inactive,inactive,inactive,250 µM,inactive,inactive,inactive,MIC99 (Mycobacterium kansasii [15]): 4 µM; Activity (Serratia marcescens): inactive; MIC99 (Mycobacterium kansasii [16]): 4 µM; Activity (Aspergillus flavus): inactive; Activity (Lichtheimia corymbifera): inactive; Activity (Candida albicans): inactive
